Assay outcomes (PubChem)
The list is not random: actives were taken first. Their share in the collection is about 4.1%.
KCNQ1 act – potentiators or activators of KCNQ1 channel, primary screen, cell-based, thallium flux, high-throughput. Potassium voltage-gated channel subfamily KQT member 1 (Homo sapiens), P51787. CHO-K1 KCNQ1, thallium flux FluxOR fluorescence; active compounds read high. B-score at 10 µM. hit rate 0.35% among 310,000;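 active = fluorescence ratio B-score, a plate-corrected score, at least three library SD, with initial intensity B-score within 5 SD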
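assay system = KCNQ1-transfected CHO-K1 cells | medium = assay buffer with matched DMSO | probe or stimulus = depolarizing K+/Tl+ stimulus, K2SO4 and Tl2SO4 each 12.5 mM in 5x stock | dosing = single dose | incubation = dye 90 min, compound 20 min, room temperature | detection = kinetic FluxOR fluorescence, 10 s baseline plus 110 s post-stimulus | evaluation = ratio B score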
KCNK9 inh – KCNK9 potassium channel inhibitors, primary screen, HEK293 cells, thallium flux; FluxOR thallium flux fluorescence; active compounds read low; hit rate 1.2% among 310,000; B-score at 10 µM;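 active = ratio B-score over 3 SD below the library mean, with starting fluorescence within 5 SD of its mean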;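 note: negative B-score means less thallium flux so channel inhibition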
KCNQ1 block – inhibitors of human KCNQ1 channel, primary screen, cell-based, thallium flux, high-throughput; Potassium voltage-gated channel subfamily KQT member 1 (Homo sapiens), P51787; CHO-K1 KCNQ1, FluxOR thallium flux fluorescence; active compounds read high; B-score at 10 µM; hit rate 1.3% among 310,000; AID 2642, 2010;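 active = compounds whose thallium flux B-score, printed positive for inhibition, exceeds three library SD while starting fluorescence stays within three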;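 note: channel opened by potassium depolarization with thallium stimulus after 20 min compound exposure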
KCC2 mod – KCC2 cotransporter modulators, thallium flux, primary screen, cell-based, HEK293 KCC2, FluoZin-2 fluorescence, MLSMR | hit rate 2.2% among 190,000 | KCC2 cells, thallium flux FluoZin-2 fluorescence | AID 1456, 2008 | Solute carrier family 12 member 5 (Homo sapiens), Q9H2X9 | B-score of Tl+ flux slope (higher = more flux/activation; lower = inhibition) at 10 µM;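 active = thallium flux slope and its plate-corrected score both differing from the plate sample mean at a set confidence after two filtering rounds, in either direction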;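 note: slope of fluorescence scaled to starting intensity during 10 to 20 s after thallium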
Target sequence (Q9H2X9 whole entry, looked up): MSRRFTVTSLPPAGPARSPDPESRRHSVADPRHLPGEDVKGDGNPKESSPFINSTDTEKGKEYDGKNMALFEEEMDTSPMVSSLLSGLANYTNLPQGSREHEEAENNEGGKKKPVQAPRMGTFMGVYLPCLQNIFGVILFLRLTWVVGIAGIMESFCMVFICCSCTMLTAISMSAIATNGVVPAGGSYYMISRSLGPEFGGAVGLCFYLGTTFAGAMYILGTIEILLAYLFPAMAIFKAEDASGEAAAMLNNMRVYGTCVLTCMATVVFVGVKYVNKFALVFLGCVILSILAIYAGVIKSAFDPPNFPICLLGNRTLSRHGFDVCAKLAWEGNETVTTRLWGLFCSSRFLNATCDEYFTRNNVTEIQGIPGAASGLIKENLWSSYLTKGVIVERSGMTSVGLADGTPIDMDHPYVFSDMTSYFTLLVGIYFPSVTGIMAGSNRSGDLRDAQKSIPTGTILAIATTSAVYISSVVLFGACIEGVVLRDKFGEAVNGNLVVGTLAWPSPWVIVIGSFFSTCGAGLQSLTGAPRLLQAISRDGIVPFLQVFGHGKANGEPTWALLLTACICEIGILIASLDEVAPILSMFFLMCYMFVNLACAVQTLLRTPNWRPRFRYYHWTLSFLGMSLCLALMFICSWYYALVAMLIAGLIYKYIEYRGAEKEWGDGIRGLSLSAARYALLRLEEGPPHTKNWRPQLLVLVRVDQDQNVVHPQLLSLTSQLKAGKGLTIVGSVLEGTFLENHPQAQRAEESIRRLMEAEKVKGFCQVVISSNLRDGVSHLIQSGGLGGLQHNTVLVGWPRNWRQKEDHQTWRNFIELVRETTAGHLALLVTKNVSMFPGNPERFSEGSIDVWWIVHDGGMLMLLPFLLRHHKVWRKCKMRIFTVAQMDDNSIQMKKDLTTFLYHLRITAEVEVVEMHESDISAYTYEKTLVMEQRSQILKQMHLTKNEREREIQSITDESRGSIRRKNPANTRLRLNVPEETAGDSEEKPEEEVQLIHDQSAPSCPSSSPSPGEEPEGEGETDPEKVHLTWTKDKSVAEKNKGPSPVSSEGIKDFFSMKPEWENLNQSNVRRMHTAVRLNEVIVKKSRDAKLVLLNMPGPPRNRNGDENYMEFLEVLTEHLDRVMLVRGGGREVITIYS
hERG protect – hERG rescue from dofetilide block, primary screen, cell-based, CHO-hERG, FluxOR thallium flux, dofetilide IC70. dofetilide IC70 present. activation (rescue from dofetilide block), less the hit threshold, % at 10 µM. Voltage-gated inwardly rectifying potassium channel KCNH2 (Homo sapiens), Q12809. hit rate 0.51% among 310,000;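 active = activation above the mean of controls blocked by dofetilide plus 5 SD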;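 note: thallium influx through hERG after potassium depolarization seen as dye fluorescence rise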
KCNK3 inh – human KCNK3 channel inhibitors, primary screen, CHO cells, FluxOR thallium flux, B-score; Potassium channel subfamily K member 3 (Homo sapiens), O14649; FluxOR fluorescence; active compounds read low; B-score at 10 µM; hit rate 0.84% among 340,000;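 active = B-score under library mean minus 4 SD, starting fluorescence ratio at most library mean plus 5 SD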;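 note: more negative B-score means stronger inhibition of thallium flux through KCNK3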
KCNK3 inh conf – retest of human KCNK3 channel inhibitors, confirmation, CHO cells, FluxOR thallium flux, triplicate. AID 651638, 2012. ratio percent of control, % at 10 µM. FluxOR fluorescence; 0% buffer, 100% carvedilol maximal block. shares compounds with KCNK3 inh. hit rate 99% among 2,400;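 active = ratio percent of control, averaged over triplicates, above buffer control mean plus 5 SD, cut at about 64% in these data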;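 note: ratio is the fluorescence rise from min to max over baseline after thallium stimulus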
KCNK3 uninduced – thallium flux inhibition in non-induced cells, primary screen, counter-screen for KCNK3 inhibitor project, cell-based, non-induced KCNK3 line, FluxOR thallium, triplicate. shares compounds with KCNK3 inh. non-induced KCNK3 parental cells; active compounds read low. thallium flux ratio (lower = more inhibition) at 10 µM. hit rate 40% among 2,400;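 active = thallium flux ratio, averaged over three wells, more than 5 SD below the buffer control mean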;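 note: host cells are CHO cells without KCNK3 induction; ratio is peak minus trough fluorescence over baseline then normalized to buffer controls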
The depositor's hits bear a star; i = inactive; · = no result shown.

SMILES	KCNQ1 act	KCNK9 inh	KCNQ1 block	KCC2 mod	hERG protect	KCNK3 inh	KCNK3 inh conf	KCNK3 uninduced
O=C1NC[C@H](Cc2ccccc2)N(CC2CCN(CCC34CC5CC(CC(C5)C3)C4)CC2)C1=O	·	·	·	·	·	i	·	·
C[C@H](N)c1nnc(SCc2c(Cl)cccc2Cl)o1	i	i	i	·	-19	i	·	·
COCCOC(=O)C1=C(C)N=C2SCCC(=O)N2C1c1cccc(Br)c1 (stereo not drawn)	i	i	i	-0.075	-14	-9.3*	112*	i
CN(CCOc1ccccc1)CC(=O)Nc1cccc(Br)c1	i	i	i	·	-14	-9.2*	94*	i
O=C(CSc1ccccc1)N1CCCC(Nc2ccccc2)C1 (stereo not drawn)	i	i	i	·	-9	i	·	·
CCc1ccc(N2CC(C(=O)N/N=C/c3cc([N+](=O)[O-])ccc3O)CC2=O)cc1 (stereo not drawn)	i	i	i	-2	-11	-9.1*	91*	i
Cc1cccc(NC(=O)c2ccc(N(C)C3CCCCC3)c([N+](=O)[O-])c2)n1	i	i	i	·	-12	-11*	128*	0.12*
Cc1cc(C(=O)COC(=O)c2nccnc2N)c(C)n1C	i	i	i	1.1	-7	i	·	·
COC(=O)c1cc(Sc2c(Cl)cccc2Cl)ccn1	i	i	i	-3.4	-23	i	·	·
c1ccc(-c2csc(-c3ccncc3)n2)cc1	i	i	i	·	-10	i	·	·
COc1ccc(OC)c(/C=C/C(=O)c2ccc(Cl)cc2)c1	i	-6.9*	i	·	-10	-10*	120*	0.16*
Cc1cccc(NC(=O)COc2ccc(-c3nn(C)c(=O)c4ccccc34)cc2)c1	i	i	6*	·	-7	-12*	100*	i
CCOC(=O)c1sc2nc(C)nc(NCc3ccc(Cl)cc3)c2c1C	i	i	i	·	-16	-11*	121*	0.13*
CC(C)C(=O)Nc1nc2cc3c(cc2s1)OCO3	i	i	i	·	-9	i	·	·
C=CCn1c(SCC(=O)N2CCCC2=O)nc2sc(CC)cc2c1=O	·	·	·	·	·	i	·	·
COc1ccc(OCc2cc(C(=O)N(C)CCC3CCOCC3)no2)c(Cl)c1	i	i	i	·	-6	i	·	·
O=[N+]([O-])c1cccc(NC(=S)N2CCc3ccccc32)c1	i	i	i	·	-2	i	·	·
Cc1cc(C)c2nc(-c3cccnc3)cc(C(=O)NC(C)c3cnn(C)c3C)c2c1 (stereo not drawn)	i	i	i	-0.29	-18	-9.2*	111*	0.16*
CN(C)c1cccc(C(=O)OCc2cc(=O)oc3cc(O)ccc23)c1	i	i	i	0.48	-16	-9*	113*	i
CCOc1ccccc1NC(=O)N1CCc2ccccc2C1	i	i	i	·	-15	-9*	84*	i
O=C(Nc1ccc(N2CCCC2)cc1)c1cccc(-c2cc3ccccc3oc2=O)c1	i	i	i	-0.03	-7	-10*	84*	i
CC(C(=O)Nc1ccccn1)(c1ccccc1)c1ccccc1	i	i	i	·	-7	i	·	·
